TRPC4 potent = allosteric potentiators of mouse TRPC4 channel | Q9QUQ5 | HEK293 TRPC4beta/mu-opioid, DAMGO EC20, Fluo-4 Ca2+ flux; stronger effect = higher value | B-score at 10 µM | 0.42% of 310,000 active;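 active = B-score of calcium response area above 5 SD of library B-scores, with initial fluorescence ratio within 5 SD of library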;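 note: B-score of integrated fluorescence ratio over time as area under calcium response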
TRPC6 inhibitor = blocks the mouse TRPC6 cation channel; HEK293-TRPC6, membrane potential dye, ACh-evoked depolarization; stronger effect = lower value; B-score at 10 µM; 1.1% of 310,000 active; AID 2553;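 active = B-score under library mean minus 3 SD, initial fluorescence not abnormally high, positive integrated signal ratio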;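 note: B-score derived from integrated fluorescence ratio over the kinetic read; more negative B-score means stronger inhibition of depolarization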
Target sequence (Q61143 whole entry, looked up): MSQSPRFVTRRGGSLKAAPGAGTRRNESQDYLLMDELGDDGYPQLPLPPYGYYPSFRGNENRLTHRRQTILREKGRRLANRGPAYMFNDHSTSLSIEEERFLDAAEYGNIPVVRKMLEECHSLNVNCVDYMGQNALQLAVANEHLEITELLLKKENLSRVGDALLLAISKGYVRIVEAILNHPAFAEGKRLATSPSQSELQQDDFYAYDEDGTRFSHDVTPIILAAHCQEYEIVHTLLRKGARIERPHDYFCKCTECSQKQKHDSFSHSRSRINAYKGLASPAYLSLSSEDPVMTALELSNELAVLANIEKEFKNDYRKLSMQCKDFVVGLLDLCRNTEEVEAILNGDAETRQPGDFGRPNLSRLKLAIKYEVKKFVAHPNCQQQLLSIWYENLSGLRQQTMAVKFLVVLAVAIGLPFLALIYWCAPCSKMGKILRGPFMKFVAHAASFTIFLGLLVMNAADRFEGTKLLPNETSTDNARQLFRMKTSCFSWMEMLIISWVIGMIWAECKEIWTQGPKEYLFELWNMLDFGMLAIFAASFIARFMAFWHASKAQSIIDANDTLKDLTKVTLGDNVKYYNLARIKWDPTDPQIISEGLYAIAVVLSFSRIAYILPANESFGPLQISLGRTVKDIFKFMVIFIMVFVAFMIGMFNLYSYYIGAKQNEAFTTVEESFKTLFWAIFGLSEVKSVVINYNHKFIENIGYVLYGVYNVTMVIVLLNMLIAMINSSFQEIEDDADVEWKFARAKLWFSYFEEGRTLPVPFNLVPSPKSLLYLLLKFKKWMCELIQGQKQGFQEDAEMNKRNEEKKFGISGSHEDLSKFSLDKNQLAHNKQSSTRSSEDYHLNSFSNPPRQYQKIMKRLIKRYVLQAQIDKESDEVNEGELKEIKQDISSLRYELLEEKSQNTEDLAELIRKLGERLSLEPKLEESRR
TRPC4 block = blocks the mouse TRPC4 cation channel. B-score at 10 µM. HEK293 TRPC4beta/mu-opioid, DAMGO-evoked Fluo4 calcium flux; stronger effect = lower value. 0.39% of 300,000 active. Q9QUQ5;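 active = B-score over 3 SD under the library average, no early fluorescence shift, positive overall ratio signal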
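Assay system: Stable TRPC4beta/mu-opioid receptor HEK293 cells | Reagent: DAMGO in two steps, submaximal then maximal | Compound dosing: Single concentration per test compound | Signal: Fluo4 Ca2+ flux fluorescence | Evaluation: Per-well B score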
TRPC6 act = activators of mouse TRPC6 channel; Q61143; HEK293-TRPC6 membrane potential dye fluorescence; stronger effect = higher value; B-score at 10 µM; 0.13% of 310,000 active;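 active = B-score of the integrated fluorescence ratio above library mean plus 3 SD, and starting fluorescence ratio within library mean plus 5 SD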;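 note: higher score means more depolarization so channel activation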
TRPC4 act = TRPC4 (mouse) channel activation. Q9QUQ5. HEK293 TRPC4beta/mu-opioid, Fluo4 calcium fluorescence; stronger effect = higher value. B-score at 10 µM. 0.49% of 310,000 active. AID 2237;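 active = B-score above 5 SD of library B-scores, and initial fluorescence ratio not above library mean plus 5 SD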;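 note: positive B-score marks a calcium rise read as TRPC4 activation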
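Assay system: HEK293 stable line with TRPC4beta plus mu-opioid receptor; schedule: 45 min room-temperature Fluo4 loading, 110 s read; technique: kinetic Fluo4 calcium fluorescence; evaluation: integrated baseline-normalised fluorescence ratio, converted to per-well B score; controls: buffer (low) and maximal DAMGO (high)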
TRPC4 sel inh 2 = mouse TRPC4 off-target activity of TRPC6 inhibitors, second screen; inhibition, % at 10 µM; AID 2776; 42% of 920 active; shares compounds with TRPC6 inhibitor; HEK293 TRPC4/MOR, membrane potential dye fluorescence; channel activated by saturating DAMGO dose;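 active = compounds whose fluorescence signal differed from control wells by over 3 SD, either direction, in both duplicate plates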
TRPC4 spec = tests whether TRPC6 inhibitors also affect mouse TRPC4; shares compounds with TRPC6 inhibitor; HEK293 TRPC4/mu-opioid, membrane potential fluorescence; activity change, negative = inhibition, % at 10 µM; 61% of 920 active; AID 2777;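 active = rise or fall in signal beyond 3 SD of buffer-only wells in both replicate plates, either sign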;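 note: integrated kinetic ratio of fluorescence range over baseline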
HEK293 MPD ctr 2-1 = second check of TRPC6 inhibitor effects in parental HEK293 cells; shares compounds with TRPC6 inhibitor; parental HEK293 membrane potential dye fluorescence; maximal acetylcholine challenge after compound addition; signal change vs control, % at 10 µM; 31% of 920 active; AID 2779;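 active = membrane potential signal moving either way by over 3 SD of the maximum-effect control, in both duplicate plates, meaning non-specific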
HEK293 MPD ctr-1 = checks TRPC6 inhibitor effects in parental HEK293 cells | shares compounds with TRPC6 inhibitor | parental HEK293 membrane potential dye fluorescence | membrane potential signal change, % at 10 µM | 60% of 920 active | AID 2780;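 active = membrane potential signal shifting up or down by more than 3 SD of buffer-only wells, on both duplicate plates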
HEK293 MPD ctr-2 = checks TRPC6 modulator effects in parental HEK293 cells; shares compounds with TRPC6 inhibitor; membrane potential dye fluorescence; membrane potential signal change, % at 10 µM; 51% of 2,400 active; AID 488924;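 active = membrane potential signal moves up or down beyond 5 SD from buffer-only wells, on both duplicate plates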
HEK293 MPD ctr 2-2 = second check of TRPC6 modulator effects in parental HEK293 cells; 14% of 2,400 active; membrane potential dye fluorescence; after compound, maximal acetylcholine stimulation; inhibition, % at 10 µM; shares compounds with TRPC6 inhibitor;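 active = membrane potential signal drops by more than 5 SD from the mean control signal, in both duplicate plates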;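 note: plate controls were acetylcholine ECmax control wells for no effect and buffer only wells for full effect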
TRPC4/MOR mod = tests whether TRPC6 modulators also affect mouse TRPC4; shares compounds with TRPC6 inhibitor; HEK293 TRPC4/mu-opioid, membrane potential fluorescence; percent change from control (negative = decrease, positive = increase), % at 10 µM; 69% of 2,400 active; AID 488927;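 active = membrane potential signal moved up or down beyond 5 SD of buffer control wells, in both duplicate plates, actives on both sides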;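 note: plate controls were assay buffer wells for no effect and DAMGO maximal-effect wells for full effect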
TRPC4/MOR inh 2 = mouse TRPC4 off-target activity of TRPC6 modulators, second screen | inhibition, % at 10 µM | 55% of 2,400 active | shares compounds with TRPC6 inhibitor | HEK293 TRPC4/mu-opioid, membrane potential dye fluorescence; stimulated with maximal-effect DAMGO;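 active = drop in membrane potential signal beyond 5 SD of the control wells in both duplicate plates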;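 note: TRPC4 counter screen for TRPC6 hits run under conditions tuned for TRPC6 not TRPC4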
TRPC6 block conf = confirmation of mouse TRPC6 inhibitors | inhibition, % at 10 µM | shares compounds with TRPC6 inhibitor | HEK293-TRPC6, membrane potential dye, ACh-evoked depolarization | 43% of 3,300 active;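 active = fluorescence ratio falls more than 5 SD below the full-stimulation control mean, in both duplicate runs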;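 note: integrated fluorescence ratio of peak minus minimum over baseline after agonist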
TRPC6 act confirm = mouse TRPC6 activator confirmation. shares compounds with TRPC6 inhibitor. HEK293-TRPC6 membrane potential dye fluorescence, FDSS. activation, % at 10 µM. 11% of 2,800 active. AID 488961;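 active = ratio signal rise beyond 5 SD above unstimulated control wells' mean, seen in both duplicate runs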;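 note: plate controls were buffer EC0 wells for no effect and acetylcholine ECmax response for full effect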
The depositor's hits bear a star. An excerpt weighted towards active compounds, which were near 2.3% of everything screened.

Results for COC(=O)c1ccccc1NC(=O)Cn1nc2n(C)c3ccccc3n2c(=O)c1=O ?
TRPC4 potent: inactive; TRPC6 inhibitor: inactive; TRPC4 block: inactive; TRPC6 act: inactive; TRPC4 act: inactive

Results for Cc1cc(C)nc(/N=C(\N)N(Cc2ccccc2)Cc2ccccc2)n1 ?
TRPC4 potent: inactive; TRPC6 inhibitor: -7.5*; TRPC4 block: -7*; TRPC6 act: inactive; TRPC4 act: inactive; TRPC4 sel inh 2: 40%*; TRPC4 spec: 37%*; HEK293 MPD ctr 2-1: inactive; HEK293 MPD ctr-1: 3.8%*; TRPC6 block conf: inactive; TRPC6 act confirm: inactive

How did CN(C)c1ccc(/C=C/C(=O)c2cccnc2)cc1 do in these assays?
TRPC4 potent: inactive; TRPC6 inhibitor: inactive; TRPC4 block: inactive; TRPC6 act: 133*; TRPC4 act: inactive; HEK293 MPD ctr-2: active; HEK293 MPD ctr 2-2: active; TRPC4/MOR mod: 470%*; TRPC4/MOR inh 2: 160%*; TRPC6 act confirm: 864%*

Results for COc1cccc(CN2CCC(n3nccc3NC(=O)CCOc3ccccc3)CC2)c1O ?
TRPC4 potent: inactive; TRPC6 inhibitor: -10*; TRPC4 block: inactive; TRPC6 act: inactive; TRPC4 act: inactive; TRPC4 sel inh 2: inactive; TRPC4 spec: 1.8%*; HEK293 MPD ctr 2-1: inactive; HEK293 MPD ctr-1: 0.8%*; TRPC6 block conf: inactive; TRPC6 act confirm: inactive

How did Cn1c(NCc2c[nH]c3ccccc23)nc2ccccc21 do in these assays?
TRPC4 potent: inactive; TRPC6 inhibitor: -6.7*; TRPC4 block: -5*; TRPC6 act: inactive; TRPC4 act: inactive; TRPC4 sel inh 2: 48%*; TRPC4 spec: -12%*; HEK293 MPD ctr 2-1: inactive; HEK293 MPD ctr-1: -214%*; TRPC6 block conf: inactive; TRPC6 act confirm: inactive

What do the screens show for `COC(=O)C1=C(C)N(c2cc(C)cc(C)c2)/C(=C/c2ccc(O)cc2)C1=O`?
TRPC4 potent: inactive; TRPC6 inhibitor: -7.7*; TRPC4 block: inactive; TRPC6 act: inactive; TRPC4 act: inactive; HEK293 MPD ctr-2: inactive; HEK293 MPD ctr 2-2: inactive; TRPC4/MOR mod: -16%*; TRPC4/MOR inh 2: 67%*; TRPC6 block conf: inactive; TRPC6 act confirm: inactive

Results for Cc1ccccc1OCC(=O)Nc1ccc(C(=O)Nc2ccccc2C(=O)O)cc1 ?
TRPC4 potent: inactive; TRPC6 inhibitor: inactive; TRPC4 block: inactive; TRPC6 act: inactive; TRPC4 act: inactive

What do the screens show for `Cn1cc([N+](=O)[O-])c(C(=O)N/N=C/c2ccc3c(c2)OCO3)n1`?
TRPC4 potent: inactive; TRPC6 inhibitor: inactive; TRPC4 block: inactive; TRPC6 act: inactive; TRPC4 act: inactive

Results for CN(C)S(=O)(=O)c1cccc(C(=O)NCCOC(=O)c2cc(F)c(F)cc2Cl)c1 ?
TRPC4 potent: inactive; TRPC6 inhibitor: inactive; TRPC4 block: inactive; TRPC6 act: inactive; TRPC4 act: inactive

How did CN(C)C(CNC(=O)CNC(=O)c1ccc2ccccc2c1)c1ccccc1 (configuration not stated) do in these assays?
TRPC4 potent: inactive; TRPC6 inhibitor: inactive; TRPC4 block: inactive; TRPC6 act: inactive; TRPC4 act: inactive

How did COC(=O)c1sccc1NC(=S)N1CCN(c2cc(C)ccc2C)CC1 do in these assays?
TRPC4 potent: inactive; TRPC6 inhibitor: inactive; TRPC4 block: inactive; TRPC6 act: inactive; TRPC4 act: inactive

How did O=C(OCC(=O)N1CCN(C(=O)c2ccco2)CC1)c1cc(-c2ccc(Cl)c(Cl)c2Cl)nc2ccccc12 do in these assays?
TRPC4 potent: inactive; TRPC6 inhibitor: inactive; TRPC4 block: inactive; TRPC6 act: inactive; TRPC4 act: inactive

Results for O=C(Nc1cccnc1)c1cnn2cccnc12 ?
TRPC4 potent: inactive; TRPC6 inhibitor: -5.2*; TRPC4 block: inactive; TRPC6 act: inactive; TRPC4 act: inactive; HEK293 MPD ctr-2: -96%*; HEK293 MPD ctr 2-2: inactive; TRPC4/MOR mod: -10%*; TRPC4/MOR inh 2: inactive; TRPC6 block conf: inactive; TRPC6 act confirm: inactive

Results for CCOC(=O)c1c(CSc2ccccc2)n(C)c2ccc(O)c(CN3CCOCC3)c12 ?
TRPC4 potent: inactive; TRPC6 inhibitor: -5.5*; TRPC4 block: inactive; TRPC6 act: inactive; TRPC4 act: inactive; HEK293 MPD ctr-2: inactive; HEK293 MPD ctr 2-2: inactive; TRPC4/MOR mod: inactive; TRPC4/MOR inh 2: 55%*; TRPC6 block conf: 36%*; TRPC6 act confirm: inactive

How did Cc1ncccc1C(=O)N1CCCC(C(=O)c2ccc3c4c(cccc24)CC3)C1 (configuration not stated) do in these assays?
TRPC4 potent: inactive; TRPC6 inhibitor: inactive; TRPC4 block: inactive; TRPC6 act: inactive; TRPC4 act: inactive
